Measurements published in ChEMBL document CHEMBL3259596, “Lactam and oxazolidinone derived potent 5-hydroxytryptamine 6 receptor antagonists” (Bioorg Med Chem Lett, 2014).

The compounds below were run against T1, 5-hydroxytryptamine receptor 2C (Homo sapiens, UniProt P28335) (assay: Binding affinity to 5-HT2C receptor (unknown origin)). Conditions: not given; call rule not given here.
T1 sequence (P28335 whole entry): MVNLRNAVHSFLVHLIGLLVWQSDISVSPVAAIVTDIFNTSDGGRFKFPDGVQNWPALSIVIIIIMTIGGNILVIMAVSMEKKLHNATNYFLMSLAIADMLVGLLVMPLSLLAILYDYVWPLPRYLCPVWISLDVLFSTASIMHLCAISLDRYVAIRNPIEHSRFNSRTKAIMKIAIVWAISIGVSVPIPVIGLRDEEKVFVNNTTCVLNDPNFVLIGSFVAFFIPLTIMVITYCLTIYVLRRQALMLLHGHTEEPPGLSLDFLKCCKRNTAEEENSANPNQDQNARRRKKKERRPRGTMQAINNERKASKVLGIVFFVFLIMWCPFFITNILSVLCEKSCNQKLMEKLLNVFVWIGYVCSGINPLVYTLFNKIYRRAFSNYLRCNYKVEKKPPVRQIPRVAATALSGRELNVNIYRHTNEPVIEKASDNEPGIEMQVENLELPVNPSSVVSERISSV

| SMILES | Ki [nM] |
| --- | --- |
| O=C1CC(c2ccccc2)CN1c1cnc2c(N3CCNCC3)cccc2c1 (single isomer, unassigned; enantiomer 1) | > 30000 |

These compounds were tested on Brain (assay: Drug uptake in rat brain at 5 mg/kg, po after 6 hrs). Conditions: in vivo.
Type: ADME, organism-based
Design: dose 5 mg/kg, route oral
In short: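 Rats dosed orally at 5 mg/kg. Compound measured in brain 6 h after dosing.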

| SMILES | Drug uptake |
| --- | --- |
| O=C1CC(c2ccccc2)CN1c1cnc2c(N3CCNCC3)cccc2c1 (single isomer, unassigned; enantiomer 1) | Active |

These compounds were tested against 5-hydroxytryptamine receptor 2B (Homo sapiens, UniProt P41595) (assay: Binding affinity to 5-HT2B receptor (unknown origin)). Conditions: not given.
5-hydroxytryptamine receptor 2B, sequence (P41595 whole entry): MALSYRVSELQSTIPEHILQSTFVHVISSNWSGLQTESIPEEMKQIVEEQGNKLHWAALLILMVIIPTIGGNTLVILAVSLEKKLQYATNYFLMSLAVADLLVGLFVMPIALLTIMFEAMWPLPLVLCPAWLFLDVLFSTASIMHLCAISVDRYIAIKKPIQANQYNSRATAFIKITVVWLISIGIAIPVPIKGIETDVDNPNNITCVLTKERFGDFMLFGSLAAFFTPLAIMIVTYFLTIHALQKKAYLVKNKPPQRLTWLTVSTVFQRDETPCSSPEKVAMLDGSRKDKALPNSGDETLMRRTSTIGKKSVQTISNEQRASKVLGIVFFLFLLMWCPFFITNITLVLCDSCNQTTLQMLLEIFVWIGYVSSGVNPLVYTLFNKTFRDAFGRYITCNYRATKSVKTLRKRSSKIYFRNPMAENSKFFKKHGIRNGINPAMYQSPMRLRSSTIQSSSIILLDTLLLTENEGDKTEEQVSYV

| SMILES | Ki [nM] |
| --- | --- |
| O=C1CC(c2ccccc2)CN1c1cnc2c(N3CCNCC3)cccc2c1 (single isomer, unassigned; enantiomer 1) | > 30000 |

The compounds below were run against 5-hydroxytryptamine receptor 2A (Homo sapiens, UniProt P28223) (assay: Binding affinity to 5-HT2A receptor (unknown origin)). Conditions: not given.
5-hydroxytryptamine receptor 2A, sequence (P28223 whole entry): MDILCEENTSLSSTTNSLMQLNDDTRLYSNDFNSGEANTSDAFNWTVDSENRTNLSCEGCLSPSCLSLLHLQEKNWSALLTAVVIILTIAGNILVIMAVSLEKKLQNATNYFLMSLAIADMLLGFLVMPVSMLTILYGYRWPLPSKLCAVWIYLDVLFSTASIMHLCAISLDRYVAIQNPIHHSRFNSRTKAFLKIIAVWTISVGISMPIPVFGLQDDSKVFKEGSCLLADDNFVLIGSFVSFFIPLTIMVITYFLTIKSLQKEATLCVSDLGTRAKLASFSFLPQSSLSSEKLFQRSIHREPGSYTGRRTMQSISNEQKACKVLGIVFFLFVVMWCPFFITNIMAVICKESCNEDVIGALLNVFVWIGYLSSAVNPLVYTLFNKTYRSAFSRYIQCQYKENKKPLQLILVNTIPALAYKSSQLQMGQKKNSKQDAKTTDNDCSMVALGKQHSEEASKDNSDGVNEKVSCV

| SMILES | Ki [nM] |
| --- | --- |
| O=C1CC(c2ccccc2)CN1c1cnc2c(N3CCNCC3)cccc2c1 (single isomer, unassigned; enantiomer 1) | 3100 |

The compounds below were run against T2, 5-hydroxytryptamine receptor 6 (Homo sapiens, UniProt P50406) (assay: Displacement of [3H]LSD from human recombinant 5-HT6 receptor expressed in CHO-K1 cell membrane after 3 hrs by liquid scintillation counting analysis). Conditions: not given.
T2 sequence (P50406 whole entry): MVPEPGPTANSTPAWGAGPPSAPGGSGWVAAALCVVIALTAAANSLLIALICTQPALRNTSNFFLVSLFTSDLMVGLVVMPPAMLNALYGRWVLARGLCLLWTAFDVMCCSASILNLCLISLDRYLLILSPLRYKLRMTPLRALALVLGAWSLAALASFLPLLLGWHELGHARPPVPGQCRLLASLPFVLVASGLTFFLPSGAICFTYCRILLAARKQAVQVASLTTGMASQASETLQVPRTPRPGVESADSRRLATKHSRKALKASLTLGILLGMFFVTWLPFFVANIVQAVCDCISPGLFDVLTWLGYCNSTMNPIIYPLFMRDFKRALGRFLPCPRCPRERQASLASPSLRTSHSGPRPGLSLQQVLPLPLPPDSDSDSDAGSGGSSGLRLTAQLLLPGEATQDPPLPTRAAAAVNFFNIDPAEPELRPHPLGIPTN
Type: cell membranes
In short: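 Membranes from CHO-K1 cells stably expressing human 5-HT6, 1.75 µg protein, preincubated with scintillation beads 30 min at 4 °C. Buffer was 50 mM Tris-HCl pH 7.4, 4 mM CaCl2, saponin, 0.1% ascorbic acid. Incubated 3 h at room temperature with 4 nM [3H]LSD (Kd 2.3 nM) over half-log dilutions. Nonspecific binding defined with 10 µM serotonin. IC50 from variable-slope fit, Ki by Cheng-Prusoff, mean of three experiments.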

| SMILES | Ki [nM] |
| --- | --- |
| O=C1CCCN1c1cnc2c(N3CCNCC3)cccc2c1 | 4900 |
| COc1cc(OC)cc(N2C(=O)CSC23C(=O)Nc2ccccc23)c1 (racemic) | 88 |
| O=C1CSC2(C(=O)Nc3ccccc32)N1c1ccccc1 (racemic) | 5700 |
| O=C1CC(c2ccccc2)CN1c1ccc2c(c1)CCNCC2 (racemic) | 54 |
| O=C1CC(c2ccccc2Cl)CN1c1ccc2c(c1)CCNCC2 (racemic) | 100 |
| Clc1ccccc1C1CCN(c2ccc3c(c2)CCNCC3)C1 (racemic) | 650 |
| O=C1CC(c2ccccc2)CN1c1ccc2c(c1)CCCNC2 (racemic) | 1200 |
| O=C1CC(c2ccccc2)CN1c1ccc2c(c1)CNCC2 (racemic) | 140 |
| O=C1CC(c2ccccc2)CN1c1cccc(C2CCNCC2)c1 (racemic) | 70 |
| O=C1CC(c2ccccc2)CN1c1cccc(N2CCNCC2)c1 (racemic) | 84 |
| O=C1CC(c2ccccc2)CN1c1cccc(N2CCNCC2)n1 (racemic) | 48 |
| O=C1CC(c2ccccc2)CN1c1cncc(N2CCNCC2)c1 (racemic) | 4100 |
| CN1CCN(c2ncc(N3CC(c4ccccc4)CC3=O)s2)CC1 (racemic) | > 30000 |
| O=C1CC(c2ccccc2)CN1c1cnc2c(N3CCNCC3)cccc2c1 (racemic) | 2.6 |
| O=C1CC(c2ccccc2)CN1c1ccc2c(N3CCNCC3)ccnc2c1 (racemic) | 55 |
| O=C1CC(c2ccccc2)CN1c1cnc2c(N3CCCNCC3)cccc2c1 (racemic) | 10 |
| O=C1OC(c2ccccc2)CN1c1ccc2c(c1)CCNCC2 (racemic) | 16 |
| O=C1OC(c2ccccc2F)CN1c1ccc2c(c1)CCNCC2 (racemic) | 15 |
| O=C1OC(c2ccccc2Cl)CN1c1ccc2c(c1)CCNCC2 (racemic) | 47 |
| COc1ccccc1C1CN(c2ccc3c(c2)CCNCC3)C(=O)O1 (racemic) | 87 |
| O=C1OC(c2cccc(Cl)c2)CN1c1ccc2c(c1)CCNCC2 (racemic) | 10 |
| O=C1OC(c2ccccc2Cl)CN1c1cccc(OC2CCNCC2)c1 (racemic) | 240 |
| O=C1OC(c2ccccc2Cl)CN1c1cccc(N2CCNCC2)c1 (racemic) | 140 |
| O=C1OC(c2ccccc2Cl)CN1c1ccc(N2CCNCC2)cc1 (racemic) | 1900 |
| O=C1OC(c2ccccc2Cl)CN1c1ccc2c(c1)CNCC2 (racemic) | 150 |
| O=C1OC(c2ccccc2Cl)CN1c1ccc2c(c1)CCNC2 (racemic) | 330 |

The compounds below were run against T2, 5-hydroxytryptamine receptor 6 (assay: Antagonist activity at human 5-HT6 receptor assessed as inhibition of 5-HT-induced cAMP level treated for 10 mins prior to 5-HT challenge for 30 mins by homogeneous time-resolved fluorescent assay). Conditions: not given.
Type: functional

| SMILES | IC50 [nM] |
| --- | --- |
| O=C1CC(c2ccccc2)CN1c1cnc2c(N3CCNCC3)cccc2c1 (racemic) | 15 |
| O=C1CC(c2ccccc2)CN1c1cnc2c(N3CCNCC3)cccc2c1 (single isomer, unassigned; enantiomer 1) | 8 |
